The target in data set [1] is T1, Amine oxidase [flavin-containing] B (Homo sapiens, UniProt P27338).
T1 sequence (P27338 whole entry): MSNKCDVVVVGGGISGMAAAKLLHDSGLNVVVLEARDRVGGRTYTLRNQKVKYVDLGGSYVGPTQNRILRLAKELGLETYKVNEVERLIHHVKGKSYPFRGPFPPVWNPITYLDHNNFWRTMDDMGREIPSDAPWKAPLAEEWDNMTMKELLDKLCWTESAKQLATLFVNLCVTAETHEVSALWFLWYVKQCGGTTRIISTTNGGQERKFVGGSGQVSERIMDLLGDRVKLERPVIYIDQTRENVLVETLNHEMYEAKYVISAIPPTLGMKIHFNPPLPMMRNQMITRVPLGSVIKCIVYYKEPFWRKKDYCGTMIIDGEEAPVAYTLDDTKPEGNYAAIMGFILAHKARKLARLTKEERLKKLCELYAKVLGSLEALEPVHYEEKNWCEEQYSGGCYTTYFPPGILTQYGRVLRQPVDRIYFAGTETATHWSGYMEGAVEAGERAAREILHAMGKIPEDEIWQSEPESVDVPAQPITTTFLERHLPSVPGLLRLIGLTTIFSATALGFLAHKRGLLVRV
The data set is described as follows: Inhibition of human recombinant MAOB expressed in baculovirus infected BTI insect cells assessed as hydrogen peroxide production at 100 uM after 15 mins by Amplex red assay. The settings on record: 0.25 h; for inhibition (INH): 100 µM. In a few lines: (§1)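 Recombinant hMAO-A or hMAO-B, in an amount oxidizing 165 pmol p-tyramine/min in controls, preincubated with test drug 15 min at 37 °C in 0.05 M sodium phosphate pH 7.4, dark. Reaction started with 1 U/ml HRP, Amplex Red and 1 mM p-tyramine (final). Resorufin read at ex 545/em 590 nm over 15 min. Background subtracted; vehicle (DMSO) controls. Precipitation limited higher concentrations.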

Data set [2] addresses T2, Amine oxidase [flavin-containing] A (Homo sapiens, UniProt P21397).
T2 sequence (P21397 whole entry): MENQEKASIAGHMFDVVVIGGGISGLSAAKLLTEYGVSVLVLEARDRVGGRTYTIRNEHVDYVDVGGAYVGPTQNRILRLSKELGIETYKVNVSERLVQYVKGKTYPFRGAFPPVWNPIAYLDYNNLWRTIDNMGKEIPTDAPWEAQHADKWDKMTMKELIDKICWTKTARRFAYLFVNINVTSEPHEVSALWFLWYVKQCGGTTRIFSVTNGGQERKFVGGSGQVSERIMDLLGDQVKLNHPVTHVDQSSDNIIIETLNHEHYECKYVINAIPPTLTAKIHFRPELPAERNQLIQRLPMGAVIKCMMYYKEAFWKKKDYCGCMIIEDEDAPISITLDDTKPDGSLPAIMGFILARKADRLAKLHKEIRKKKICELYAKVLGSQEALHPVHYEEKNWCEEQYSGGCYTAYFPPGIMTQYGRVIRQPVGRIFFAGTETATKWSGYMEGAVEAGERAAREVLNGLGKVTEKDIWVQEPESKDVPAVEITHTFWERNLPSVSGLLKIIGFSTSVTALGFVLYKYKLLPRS
As to the kind of experiment: Inhibition of human recombinant MAOA expressed in baculovirus infected BTI insect cells assessed as hydrogen peroxide production at 100 uM after 15 mins by Amplex red assay. Conditions: 0.25 h; for inhibition (INH): 100 µM; call rule not given here. In a few lines: as §1

The target of data set [3] is T1, Amine oxidase [flavin-containing] B. The data set is described as follows: biochemical. Type of data set: cell-based.
The species named for a further data set is Homo sapiens. The data set is described as follows: Selectivity index, ratio of IC50 for human recombinant MAOA to IC50 for human recombinant MAOB. In a few lines: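 IC50 values for hMAO-A and hMAO-B came from the Amplex Red/HRP assay, with 1 mM p-tyramine and readings at ex 545/em 590 nm at 37 °C. […] The selectivity index is IC50(MAO-A)/IC50(MAO-B). Where MAO-A was not inhibited, its IC50 was set at the highest concentration tested. Values are mean ± SEM.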

The target of data set [4] is T1, Amine oxidase [flavin-containing] B. The data set is described as follows: Inhibition of human recombinant MAOB expressed in baculovirus infected BTI insect cells assessed as hydrogen peroxide production at 1 mM after 15 mins by Amplex red assay. The settings on record: 0.25 h, 1000 µM. In a few lines:
as §1

pIC50: −log10 of the molar value. A value given as a limit tells only on which side of the number the result lay.

Broadly, the inhibition is the relative decrease from the control value, in per cent. As for `Cc1ccc(C2=NN(C(N)=S)CC2C)cc1` (stereo unspecified), the inhibition at 100 µM in data set [1] turned out to be 40%. Also, in data set [2], the “inhibition (INH)” value is reported as “Not Active”.
As for `Cc1ccccc1C1=NN(C(N)=S)CC1`, the “inhibition (INH)” value in data set [1] and in data set [2] was “Not Active” in each case.
Take `CNC(=S)N1CC(C)C(c2ccc(F)cc2)=N1` (stereo unspecified): the inhibition at 100 µM in data set [1] is 40%. The “inhibition (INH)” value in data set [2] was “Not Active”.
Take `CNC(=S)N1CC(C)C(c2ccccc2)=N1` (stereo unspecified): the inhibition at 100 µM in data set [1] came to 40%. The “inhibition (INH)” value in data set [2] was “Not Active”.
For orientation: pIC50 means −log10 of the IC50, conventionally taken in molar units. Low values mean a large IC50, high ones a small IC50. With `CNC(=S)N1CCC(c2ccc(F)cc2)=N1`, in data set [3], the pIC50 is 4.29. Besides, in the data set filed under Homo sapiens, the Selectivity Index is above 1.96. Besides, the “inhibition (INH)” value in data set [2] is recorded as “Not Active”.
For the compound `Cc1cccc(C2=NN(C(N)=S)CC2)c1`, the “inhibition (INH)” value in data set [1] and in data set [2] was “Not Active” throughout.
In data set [3], `CNC(=S)N1CCC(c2cccc(OC)c2)=N1` gave a pIC50 of 4.15. The Selectivity Index in the data set filed under Homo sapiens is above 1.4. The “inhibition (INH)” value in data set [2] is “Not Active”.
For `CNC(=S)N1CC(C)C(c2ccc(C)cc2)=N1` (stereo unspecified), the inhibition at 100 µM in data set [1] and in data set [2] was 40% each time.
Regarding `NC(=S)N1CCC(c2ccc(F)cc2)=N1`, the “inhibition (INH)” value in data set [1] and in data set [2] was “Not Active” in each case.
As to `COc1ccc(C2=NN(C(N)=S)CC2C)cc1` (stereo unspecified), the pIC50 in data set [3] is 4.07. Besides, in the data set filed under Homo sapiens, the Selectivity Index was above 1.18. In addition, the inhibition at 100 µM in data set [2] came to 40%.
With `CC1CN(C(N)=S)N=C1c1ccccc1` (stereo unspecified), the inhibition at 100 µM in data set [1] worked out at 40%. The “inhibition (INH)” value in data set [2] is given as “Not Active”.
In the case of `NC(=S)N1CCC(c2cccs2)=N1`, the “inhibition (INH)” value in data set [1] and in data set [2] was “Not Active” each time.
Regarding `NC(=S)N1CCC(c2ccc(Cl)cc2Cl)=N1`, the “inhibition (INH)” value in data set [1] and in data set [2] was “Not Active” throughout.
In turn, `CNC(=S)N1CC(C)C(c2ccc(Cl)cc2)=N1` (stereo unspecified) showed a pIC50 in data set [3] of 4.46. Also, the Selectivity Index in the data set listed under Homo sapiens is above 2.87. In addition, the “inhibition (INH)” value in data set [2] was “Not Active”.
Consider `CNC(=S)N1CCC(c2cccs2)=N1`, for which the “inhibition (INH)” value in data set [1] and in data set [2] was “Not Active” throughout.
As for `Cc1ccc(C2=NN(C(N)=S)CC2)cc1`, the pIC50 in data set [3] was 4.74. Moreover, the Selectivity Index in the data set listed under Homo sapiens was above 5.51. Also, the “inhibition (INH)” value in data set [2] is listed as “Not Active”.
Consider `CNC(=S)N1CCC(c2ccc(OC)cc2)=N1`, for which the pIC50 in data set [3] was 4.86. In addition, the Selectivity Index in the data set filed under Homo sapiens was above 7.3. In data set [2], the “inhibition (INH)” value was “Not Active”.
Consider `CNC(=S)N1CCC(c2cccc(C)c2)=N1`, for which the pIC50 in data set [3] was 4.27. Besides, the Selectivity Index in the data set listed under Homo sapiens is above 1.87. Moreover, the “inhibition (INH)” value in data set [2] is “Not Active”.
For the compound `CC1CN(C(N)=S)N=C1c1ccc(F)cc1` (stereo unspecified), the inhibition at 100 µM in data set [1] and in data set [2] was 40% throughout.
As to `O=C(NCCN1CCOCC1)c1ccc(Cl)cc1` [MOCLOBEMIDE], the “inhibition (INH)” value in data set [4] is “Not Active”.
Regarding `COc1cccc(C2=NN(C(N)=S)CC2)c1`, the “inhibition (INH)” value in data set [1] and in data set [2] was “Not Active” in each case.
As to `CNC(=S)N1CCC(c2ccccc2C)=N1`, the “inhibition (INH)” value in data set [1] and in data set [2] was “Not Active” throughout.
In the case of `CC1CN(C(N)=S)N=C1c1ccc(Cl)cc1` (stereo unspecified), the inhibition at 100 µM in data set [1] and in data set [2] was 40% each time.
Compound `CNC(=S)N1CC(C)C(c2ccc(OC)cc2)=N1` (stereo unspecified) gave a pIC50 in data set [3] of 4.31. For the same compound, the Selectivity Index in the data set filed under Homo sapiens is above 2.02. Further, the “inhibition (INH)” value in data set [2] is given as “Not Active”.
In the case of `CNC(=S)N1CCC(c2ccc(C)cc2)=N1`, in data set [3], the pIC50 is 4.78. Also, in the data set listed under Homo sapiens, the Selectivity Index was above 5.96. Moreover, the inhibition at 100 µM in data set [2] turned out to be 40%.
In the case of `COc1ccc(C2=NN(C(N)=S)CC2)cc1`, in data set [3], the pIC50 was 4.81. Besides, the Selectivity Index in the data set listed under Homo sapiens is above 6.46. Also, the “inhibition (INH)” value in data set [2] was “Not Active”.
